# Laboratory results reported in paper PMC12218390 (Scientific Reports, 2025).
# Assays:
# BHK-21 cells = assay: MTT assay for Maximum Non-Toxic Dose; assay type: cell-based
# HaCaT cells = assay: MTT cytotoxicity assay; assay type: cell-based, human; conditions: 100 µg/mL
# Method in brief: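 HaCaT keratinocytes were grown in DMEM with 10% FBS and 1% antibiotic-antimycotic at 37 °C, 5% CO₂. Cells were seeded at 1 × 10⁴/well for 24 h, then exposed to 1 to 100 µg/mL for 48 h, with 5-FU as the positive control and untreated cells as baseline. MTT (5 mg/mL) was added for 4 h, then SDS/DMF lysis buffer for 2 h, and plates read at 570 nm as percentage proliferation. Lower concentrations were retested to derive IC50 ± SE.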
# [1] = test system: Dengue virus type-2 (DENV2) in BHK-21 cells; assay: Cytopathic effect; assay type: cell-based; conditions: DENV2-infected BHK-21 cells; concentrations within MNTD
# Method in brief: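 Maximal non-toxic dose in BHK-21 cells was first set by MTT. Cells were seeded at 1 × 10⁵/well and infected with DENV2 (MOI 0.02, DMEM with 2% FBS) for 1 h at 37 °C, 5% CO₂. At 1 h post-infection, compounds diluted in DMEM (2% FBS) within the non-toxic range were added, with castanospermine as the positive control. CPE was scored by phase-contrast microscopy, in triplicate.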
# [2] = DPPH free radical scavenging assay; assay type: physicochemical; conditions: ascorbic acid as reference
# Method in brief: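 DPPH (4 mg/100 ml in methanol) was mixed with test compound or ascorbic acid at 1 to 500 µg/ml in methanol. The control was DPPH plus methanol, and methanol alone served as blank. Samples were incubated 20–30 min at 37 °C and the decrease in absorbance at 515 nm read. Percentage scavenging was calculated from control versus sample absorbance, in triplicate.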
Structure (SMILES),Maximal non-toxic dose (MNTD) (BHK-21 cells) [µg/mL],Cell death (HaCaT cells),Inhibition / reduction in cytopathic effects [1],DPPH radical scavenging IC50 [2] [µg/mL]
"Nc1cc(=O)oc2ccccc12 [Compound T1, 4-aminocoumarin]",2.5,very low percentages of cell death,did not exhibit significant inhibition of cytopathic effects,
"Cc1ccc(S(=O)(=O)[O-])cc1.Nc1c([I+]c2ccccc2)c(=O)oc2ccccc12 [Compound T2, 4-amino-3-phenyliodoniocoumarin tosylate]",,more than 60%,up to 12%,≥ 50
"O=c1oc2ccccc2c(Nc2ccccc2)c1I [Compound T4, 3-iodo-4-phenylaminocoumarin]",1,more than 60%,up to 12%,
"O=c1cc(Nc2ccccc2)c2ccccc2o1 [Compound T5, 4-phenylaminocoumarin]",0.1,very low percentages of cell death,did not exhibit significant inhibition of cytopathic effects,
"O=c1oc2ccccc2c(N(c2ccccc2)c2ccccc2)c1I [Compound T6, 4-diphenylamino-3-iodocoumarin]",0.1,very low percentages of cell death,did not exhibit significant inhibition of cytopathic effects,
"O[C@H]1[C@H](O)[C@@H](O)CN2CC[C@H](O)[C@H]12 [castanospermine, reference compound]",,,68%,
